Key:
[1] = target: T1, Polyunsaturated fatty acid 5-lipoxygenase (Mus musculus, UniProt P48999); test: Inhibition of 5-lipoxygenase in mouse macrophages.
T1 sequence (P48999 whole entry): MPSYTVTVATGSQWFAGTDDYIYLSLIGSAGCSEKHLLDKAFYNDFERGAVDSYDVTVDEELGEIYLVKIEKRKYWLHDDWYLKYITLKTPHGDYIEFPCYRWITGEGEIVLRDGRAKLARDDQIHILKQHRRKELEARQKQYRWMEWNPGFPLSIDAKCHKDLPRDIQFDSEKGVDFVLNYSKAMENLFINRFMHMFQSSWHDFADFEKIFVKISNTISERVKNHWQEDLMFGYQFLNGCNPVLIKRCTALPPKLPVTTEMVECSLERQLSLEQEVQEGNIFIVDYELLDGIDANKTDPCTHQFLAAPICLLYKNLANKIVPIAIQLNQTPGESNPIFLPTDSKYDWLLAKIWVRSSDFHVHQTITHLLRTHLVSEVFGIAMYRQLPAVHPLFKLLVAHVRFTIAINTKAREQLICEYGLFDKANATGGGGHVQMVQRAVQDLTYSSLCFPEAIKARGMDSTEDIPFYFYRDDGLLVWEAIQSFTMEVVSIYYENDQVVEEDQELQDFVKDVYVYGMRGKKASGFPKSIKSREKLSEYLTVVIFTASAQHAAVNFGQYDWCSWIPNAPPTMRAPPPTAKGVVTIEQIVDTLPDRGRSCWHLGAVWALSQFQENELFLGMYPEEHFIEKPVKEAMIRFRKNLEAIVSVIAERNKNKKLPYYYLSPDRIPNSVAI
Outline: (§1)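 LTC4 and PGE2 synthesis measured in plasma-free cultures of murine peritoneal macrophages.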

[2] = target: T2, Polyunsaturated fatty acid 5-lipoxygenase (Homo sapiens, UniProt P09917); test: Inhibition of 5-lipoxygenase in human whole blood.; format: tissue-based
T2 sequence (P09917 whole entry): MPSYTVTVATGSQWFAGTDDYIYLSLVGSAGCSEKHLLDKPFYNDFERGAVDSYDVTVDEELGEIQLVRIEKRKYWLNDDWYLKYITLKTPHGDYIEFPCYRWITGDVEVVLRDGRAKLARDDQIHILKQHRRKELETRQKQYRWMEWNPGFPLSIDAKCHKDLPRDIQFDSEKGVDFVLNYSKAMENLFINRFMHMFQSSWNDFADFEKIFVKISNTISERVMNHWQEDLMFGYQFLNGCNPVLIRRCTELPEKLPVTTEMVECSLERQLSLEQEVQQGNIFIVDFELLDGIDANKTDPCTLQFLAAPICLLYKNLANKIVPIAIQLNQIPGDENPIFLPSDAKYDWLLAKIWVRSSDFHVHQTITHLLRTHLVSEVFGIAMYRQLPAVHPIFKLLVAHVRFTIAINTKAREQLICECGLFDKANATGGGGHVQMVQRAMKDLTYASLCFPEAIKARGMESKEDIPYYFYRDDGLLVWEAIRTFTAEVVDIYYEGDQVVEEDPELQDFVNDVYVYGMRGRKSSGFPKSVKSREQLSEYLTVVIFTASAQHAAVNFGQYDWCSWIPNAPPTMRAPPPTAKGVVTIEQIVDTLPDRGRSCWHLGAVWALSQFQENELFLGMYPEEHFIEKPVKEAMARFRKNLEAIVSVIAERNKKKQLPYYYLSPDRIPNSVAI
Outline: (§2)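 Eicosanoid (LTB4, PGE2, TXB2) generation measured in vitro in heparinised rat or human whole blood; IC50s given ± SE with the number of determinations.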

[3] = target: T3, Polyunsaturated fatty acid 5-lipoxygenase (Rattus norvegicus, UniProt P12527); test: Compound was tested for the inhibition of 5-lipoxygenase (5-Lpo) in rat whole blood.; format: tissue-based; outline: as §2
T3 sequence (P12527 whole entry): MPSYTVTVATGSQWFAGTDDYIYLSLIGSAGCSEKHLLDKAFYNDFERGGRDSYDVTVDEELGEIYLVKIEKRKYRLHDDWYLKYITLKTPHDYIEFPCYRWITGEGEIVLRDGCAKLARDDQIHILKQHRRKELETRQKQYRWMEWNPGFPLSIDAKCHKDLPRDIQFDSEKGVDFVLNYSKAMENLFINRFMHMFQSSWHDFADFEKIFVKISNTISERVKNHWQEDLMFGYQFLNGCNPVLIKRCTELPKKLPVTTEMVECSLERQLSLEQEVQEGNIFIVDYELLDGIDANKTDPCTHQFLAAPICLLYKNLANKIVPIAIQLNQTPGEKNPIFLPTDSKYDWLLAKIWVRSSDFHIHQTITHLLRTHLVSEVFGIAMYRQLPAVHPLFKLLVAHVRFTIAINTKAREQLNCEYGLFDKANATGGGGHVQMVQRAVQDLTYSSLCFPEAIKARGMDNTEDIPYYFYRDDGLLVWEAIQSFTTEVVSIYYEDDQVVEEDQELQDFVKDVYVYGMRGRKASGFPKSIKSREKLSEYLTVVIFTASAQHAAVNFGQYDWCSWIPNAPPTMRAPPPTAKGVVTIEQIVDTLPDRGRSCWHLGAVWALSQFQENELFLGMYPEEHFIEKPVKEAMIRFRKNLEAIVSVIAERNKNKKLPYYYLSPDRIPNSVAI

Homo sapiens [4] = species: Homo sapiens; test: In vitro inhibition of LTB4 synthesis in human whole blood.; format: functional; outline: as §2
Homo sapiens [5] = species: Homo sapiens; test: In vitro inhibition of TXB2 synthesis in human whole blood.; format: functional; outline: as §2
Mus musculus [6] = species: Mus musculus; test: In vitro inhibition of LTC4 synthesis in plasma free mouse macrophages.; format: functional; outline: as §1
Mus musculus [7] = species: Mus musculus; test: In vitro inhibition of PGE-2 synthesis in plasma free mouse macrophages.; format: functional; outline: as §1
Rattus norvegicus [8] = species: Rattus norvegicus; test: In vitro inhibition of LTB4 synthesis in rat whole blood.; format: functional; outline: as §2
Rattus norvegicus [9] = species: Rattus norvegicus; test: In vitro inhibition of PGE-2 synthesis against rat whole blood.; format: functional; conditions: in the assay text read “TXB2” for “PGE-2”; outline: as §2
Rattus norvegicus [10] = test: Compound was evaluated ex vivo for inhibition of LTB4 synthesis in rat on oral administration.; format: functional
Outline: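 Rats dosed orally at 1 mL/kg with a suspension made by mixing 300 µL of compound in DMSO into 15 mL of 0.5% hydroxypropyl methyl cellulose with 0.1% polysorbate 80. Controls got the same volume of vehicle. After 1 h the animals were killed and bled, and LTB4 and TXB2 synthesis was measured in the blood ex vivo, n = 5 per point.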

[11] = target: T3, Polyunsaturated fatty acid 5-lipoxygenase; test: Compound was tested for the inhibition of 5-lipoxygenase (5-LPO) in rat basophilic leukemia (RBL) cells.; format: cell-based, RBL-1
Outline: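 Cell-free 5-LPO activity was measured spectrophotometrically. The enzyme source was the high-speed supernatant of rat basophilic leukemia (RBL) cells.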

Rattus norvegicus [12] = species: Rattus norvegicus; test: In vitro inhibition of TXB2 synthesis against rat whole blood.

Compound | IC50 [1] [nM] | IC50 [2] [nM] | also measured
CCC(O)(c1cccc(OC/C=C/c2ccccc2)c1)c1nccs1 (configuration not stated) | 6 | 800 | –
CCC(OC)(c1cccc(OCc2ccc3ccccc3c2)c1)c1nccs1 (configuration not stated) [ZM-211965] | 8 | – | IC50 [3]: 500 nM; IC50 (Homo sapiens [4]): 400 nM; IC50 (Homo sapiens [5]): > 100000 nM; IC50 (Mus musculus [6]): 8 nM; IC50 (Mus musculus [7]): > 50000 nM; IC50 (Rattus norvegicus [8]): 500 nM; IC50 (Rattus norvegicus [9]): > 100000 nM; ED50 (Rattus norvegicus [10]): 10 mg/kg
CCC(O)(c1cccc(OCCCc2ccccc2)c1)c1nccs1 (configuration not stated) | – | 11000 | –
COC(C)(c1cccc(OCc2ccc3ccccc3c2)c1)c1nccs1 (stereo in doubt; 2p) | 30 | 700 | –
COC(c1cccc(OCc2ccc3ccccc3c2)c1)c1nccs1 (configuration not stated) | 300 | 7000 | IC50 [3]: 6000 nM
Cc1cnc(C(C)(O)c2cccc(OCc3ccc4ccccc4c3)c2)s1 (configuration not stated) | – | ~40000 | –
c1ccc2cc(COc3ccc4c(c3)C(c3nccs3)CC4)ccc2c1 (configuration not stated) | – | > 40000 | –
CCC(OC)(c1cccc(OCc2ccc3ccccc3c2)c1)c1cncs1 (configuration not stated) | – | 6300 | –
CC(C)C(O)(c1cccc(OCc2ccc3ccccc3c2)c1)c1nccs1 (configuration not stated) | 1000 | 40000 | –
CCC(O)(c1cccc(OCC#Cc2cccc(C)c2)c1)c1nccs1 (configuration not stated) | – | 2500 | –
CCC(O)(c1cccc(OCc2ccc(Cl)c(Cl)c2)c1)c1nccs1 (configuration not stated) | – | 1100 | –
CCC(OC)(c1cccc(OCc2ccc3ccccc3c2)c1)c1cscn1 (configuration not stated) | – | 600 | –
COC(C)(c1cccc(OCc2ccc3ccccc3c2)c1)c1nccs1 (stereo in doubt; 2o) | 2000 | ~40000 | –
COC1CCc2ccc(OCc3ccc4ccccc4c3)cc21 (configuration not stated) | – | > 40000 | –
COC1(c2nccs2)CCc2ccc(OCc3ccc4ccccc4c3)cc21 (racemic) | 14 | 700 | IC50 [11]: 800 nM
OC(c1cccc(OCc2ccc3ccccc3c2)c1)c1nccs1 (configuration not stated) | – | – | IC50 [3]: 30000 nM
Cc1cnc(C(O)c2cccc(OCc3ccc4ccccc4c3)c2)[nH]1 (configuration not stated) | – | – | IC50 [3]: > 30000 nM
COC1(c2nccs2)CCc2ccc(OCc3ccc4ccccc4c3)cc21 (single isomer, unassigned; (+)) | < 30 | 500 | IC50 [11]: 130 nM
CCC(OC)(c1cccc(OCc2ccc3ccccc3c2)c1)c1nc(C)cs1 (configuration not stated) | 820 | ~40000 | –
CCCC(O)(c1cccc(OCc2ccc3ccccc3c2)c1)c1nccs1 (configuration not stated) | 80 | 8800 | –
CCC(OC)(c1cccc(OCc2ccc(F)c(F)c2)c1)c1nccs1 (configuration not stated) | 800 | 40000 | –
CCC(OC)(c1ccc(OCc2ccc3ccccc3c2)cc1)c1nccs1 (configuration not stated) | – | ~40000 | –
CCC(OC)(c1nccs1)c1ccccc1OCc1ccc2ccccc2c1 (configuration not stated) | – | > 40000 | –
COC1(c2nccs2)CCc2c(OCc3ccc4ccccc4c3)cccc21 (configuration not stated) | – | > 40000 | –
CCC(OC)(c1cccc(OCc2cccc3ccccc23)c1)c1nccs1 (configuration not stated) | – | 4800 | –
CCC(O)(c1cccc(OCC#Cc2ccccc2)c1)c1nccs1 (configuration not stated) | 30 | 1000 | –
CC(c1cc2ccccc2s1)N(O)C(N)=O (configuration not stated) [ZILEUTON] | – | – | IC50 (Homo sapiens [4]): 2000 nM; IC50 (Homo sapiens [5]): 25000 nM; IC50 (Mus musculus [6]): 1200 nM; IC50 (Mus musculus [7]): 27000 nM; IC50 (Rattus norvegicus [8]): 2000 nM; ED50 (Rattus norvegicus [10]): 5 mg/kg; IC50 (Rattus norvegicus [12]): 25000 nM
COC1(c2nccs2)CCc2ccc(OCc3ccc4ccccc4c3)cc21 (single isomer, unassigned; (-)) | 1500 | > 40000 | IC50 [11]: > 20000 nM
CCCCCCCCCCOc1cccc(C(O)c2nc(C)c[nH]2)c1 (configuration not stated) | – | – | IC50 [3]: > 30000 nM
COC(C)(c1cccc(OCc2ccc3ccccc3c2)c1)c1nccs1 (configuration not stated) | 5 | 500 | IC50 [3]: 800 nM

Source: ChEMBL document CHEMBL1125585, “(Methoxyalkyl)thiazoles: a new series of potent, selective, and orally active 5-lipoxygenase inhibitors displaying high enantioselectivity” (J Med Chem, 1991)
